Assays:
[1] = Cmax in CD1 mouse at 1.5 mg/kg, iv at 5 mins by LC-MS/MS method; assay type: ADME, organism-based; set-up: dose 1.5 mg/kg, route intravenous; conditions: in vivo
Outline: (§1)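 Male CD-1 mice (25–30 g) received single IV dose 1.5 mg/kg MBZ-C dissolved just before dosing in 1% DMSO, 10% Cremophor EL, 89% saline; sacrificed by CO2 at set times; plasma extracted with acetonitrile containing losartan internal standard and MBZ measured by LC-MS/MS against naive-matrix calibration (0.001-50 nmol/g).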

[2] = Cmax in CD1 mouse brain at 30 mg/kg administered via oral gavage at 60 mins by LC-MS/MS method; assay type: ADME, organism-based; set-up: dose 30 mg/kg, route oral; conditions: in vivo, 1 h
Outline: (§2)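 Male CD-1 mice dosed once by oral gavage, 30 mg/kg MBZ equivalent, formulated just before dosing in 5% ethanol, 5% polysorbate 80, 90% water; plasma and brain collected at set times after CO2 euthanasia; MBZ by LC-MS/MS; AUC0-t by log-linear trapezoidal rule; brain/plasma ratio as ratio of mean AUC0-t values.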

[3] = Tmax in Beagle dog at […], po by LC-MS/MS method; assay type: ADME, organism-based, Canis lupus familiaris; conditions: in vivo
[4] = Half life in CD1 mouse at 1.5 mg/kg, iv by LC-MS/MS method; assay type: ADME, organism-based; conditions: in vivo; outline: as §1
[5] = Ratio of drug level in brain to plasma in CD1 mouse at 30 mg/kg administered via oral gavage by LC-MS/MS method; assay type: ADME, organism-based; conditions: brain and plasma, read-out: BPR; outline: as §2
[6] = Prodrug conversion in mouse liver microsomes assessed as mebendazole formation by measuring remaining parent drug at 10 uM measured at 60 mins by LC-MS/MS method; assay type: ADME, microsome; conditions: 1 h
Outline: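 Mouse liver microsomes (0.5 mg/mL) with 10 µM prodrug in 100 mM potassium phosphate, pH 7.4, reaction started by adding microsomes; triplicate samples at 0 and 60 min quenched with ice-cold acetonitrile containing losartan; prodrug disappearance by LC-MS/MS.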

[7] = AUC (0 to t) in CD1 mouse plasma at 30 mg/kg administered via oral gavage by LC-MS/MS method; assay type: ADME, organism-based; outline: as §2
[8] = Tmax in CD1 mouse at 1.5 mg/kg, iv by LC-MS/MS method; assay type: ADME, organism-based; conditions: in vivo; outline: as §1
[9] = Oral bioavailability in CD1 mouse plasma at 30 mg/kg administered via gavage by LC-MS/MS method; assay type: ADME, organism-based
[10] = AUC (0 to t) in Beagle dog at […], po by LC-MS/MS method; assay type: ADME, organism-based, Canis lupus familiaris; conditions: in vivo
[11] = Half life in Beagle dog at 0.3 mg/kg, iv by LC-MS/MS method; assay type: ADME, organism-based, Canis lupus familiaris; conditions: in vivo
Outline: (§3)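 Male beagle dogs (n=2) given single IV bolus of MBZ-C at 0.3 mg/kg in co-solvent vehicle (1% DMSO, 10% Cremophor EL). Jugular vein blood (~1 mL) by direct puncture at set times into sodium heparin tubes, kept on wet ice, spun 3,000 × g 5 min 4 °C, plasma stored -80 °C; MBZ quantified by LC-MS/MS.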

[12] = Tmax in CD1 mouse plasma at 30 mg/kg administered via oral gavage by LC-MS/MS method; assay type: ADME, organism-based; outline: as §2
[13] = Tmax in CD1 mouse brain at 30 mg/kg administered via oral gavage by LC-MS/MS method; assay type: ADME, organism-based; outline: as §2
[14] = Cmax in Beagle dog at […], po measured at 2 hrs by LC-MS/MS method; assay type: ADME, organism-based, Canis lupus familiaris; set-up: dose 2.5 mg/kg, route oral; conditions: in vivo
[15] = Cmax in Beagle dog at 0.3 mg/kg, iv at 5 mins by LC-MS/MS method; assay type: ADME, organism-based, Canis lupus familiaris; set-up: dose 0.3 mg/kg, route intravenous; conditions: in vivo; outline: as §3
[16] = Clearance in CD1 mouse at 1.5 mg/kg, iv by LC-MS/MS method; assay type: ADME, organism-based; conditions: in vivo; outline: as §1
[17] = Clearance in Beagle dog at 0.3 mg/kg, iv by LC-MS/MS method; assay type: ADME, organism-based, Canis lupus familiaris; conditions: in vivo; outline: as §3
[18] = AUC (0 to t) in CD1 mouse at 1.5 mg/kg, iv by LC-MS/MS method; assay type: ADME, organism-based; conditions: in vivo; outline: as §1
[19] = Oral bioavailability in human at 1.18 ug; assay type: ADME, organism-based; conditions: in vivo
[20] = Cmax in CD1 mouse plasma at 30 mg/kg administered via oral gavage at 60 mins by LC-MS/MS method; assay type: ADME, organism-based; set-up: dose 30 mg/kg, route oral; outline: as §2
[21] = Volume of distribution in CD1 mouse at 1.5 mg/kg, iv by LC-MS/MS method; assay type: ADME, organism-based; conditions: in vivo; outline: as §1
[22] = Oral bioavailability in human at 1.7 ug; assay type: ADME, organism-based; conditions: in vivo
[23] = Plasma concentration in CD1 mouse at 30 mg/kg administered single dose via oral gavage measured at 60 mins by LC-MS/MS method; assay type: ADME, organism-based
[24] = Prodrug conversion in mouse jejunum homogenate assessed as mebendazole formation by measuring remaining parent drug at 10 uM measured at 60 mins by LC-MS/MS method; assay type: ADME, tissue-based; conditions: in vitro, 1 h
Outline: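 Washed mouse jejunum diluted 10-fold in 0.1 M potassium phosphate buffer, probe-sonicated; homogenate spiked with 10 µM prodrug; triplicate aliquots at 0 and 60 min quenched with ice-cold acetonitrile plus losartan; prodrug remaining by LC-MS/MS peak-area ratio to internal standard.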

[25] = AUC (0 to t) in CD1 mouse brain at 30 mg/kg administered via oral gavage by LC-MS/MS method; assay type: ADME, organism-based; conditions: in vivo; outline: as §2
[26] = Prodrug conversion in naive mouse plasma assessed as mebendazole formation by measuring remaining parent drug at 10 uM measured at 60 mins by LC-MS/MS method; assay type: ADME, cell-free; conditions: 1 h
Outline: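 Prodrug spiked at 10 µM into 1 mL naive mouse plasma, incubated on orbital shaker at 37 °C; triplicate aliquots at 0 and 60 min quenched with ice-cold acetonitrile plus losartan internal standard; remaining prodrug by LC-MS/MS.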

[27] = Tmax in Beagle dog at 0.3 mg/kg, iv by LC-MS/MS method; assay type: ADME, organism-based, Canis lupus familiaris; conditions: in vivo; outline: as §3
[28] = Oral bioavailability in Beagle dog at […] by LC-MS/MS method; assay type: ADME, organism-based, Canis lupus familiaris; conditions: in vivo
[29] = AUC (0 to t) in Beagle dog at 0.3 mg/kg, iv by LC-MS/MS method; assay type: ADME, organism-based, Canis lupus familiaris; conditions: in vivo; outline: as §3
[30] = Volume of distribution in Beagle dog at 0.3 mg/kg, iv by LC-MS/MS method; assay type: ADME, organism-based, Canis lupus familiaris; conditions: in vivo; outline: as §3
[31] = Solubility of the compound in 0.01 M PBS after 24 hrs by shake flask method; assay type: physicochemical; conditions: buffer
[32] = Chemical stability of the compound in 0.01 M PBS assessed as parent compound remaining at 10 uM after 60 mins by LC-MS/MS method; assay type: physicochemical; conditions: read-out: Stability
Outline: (§4)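 Prodrug from 10 mM DMSO stock spiked to 10 µM final in preheated PBS at 37 °C; aliquots taken over 60 min, quenched with cold acetonitrile containing losartan internal standard, diluted with water, and intact prodrug measured by LC-MS/MS.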

[33] = Chemical stability of the compound in 0.01 M PBS at 10 uM after 60 mins by LC-MS/MS method; assay type: physicochemical; conditions: buffer, 1 h; outline: as §4
[34] = Prodrug conversion in CD1 mouse plasma assessed as mebendazole formation at 30 mg/kg mebendazole equivalent administered single dose via oral gavage measured at 60 mins by LC-MS/MS method; assay type: ADME, organism-based; conditions: in vivo, 1 h
[35] = mouse, in vivo, po, 30 mg/kg, 0.5 h

COC(=O)Nc1nc2ccc(C(=O)c3ccccc3)cc2[nH]1 [MEBENDAZOLE]
Cmax [1]: 5.3 µM
Cmax [2]: 5.1 nmol/g
Tmax [3]: 2 h
half-life [4]: 43.8 min
Kp [5]: 1
Stability [6]: 100%
AUC(0-t) [7]: 12.9 µM·h
Tmax [8]: 4.98 min
bioavailability [9]: 24%
AUC(0-t) [10]: 0.8 µM·h
half-life [11]: 43.2 min
Tmax [12]: 1 h
Tmax [13]: 1 h
Cmax at 2 h [14]: 200 nM
Cmax [15]: 2200 nM
clearance [16]: 27.4 mL/min/kg
clearance [17]: 22.2 mL/min/kg
AUC(0-t) [18]: 2.7 µM·h
bioavailability [19]: 22%
Cmax [20]: 5.1 µM
Vd [21]: 1.4 L/kg
bioavailability [22]: 17%
concentration at 1 h [23]: 2860 nM
Stability [24]: 100%
AUCt [25]: 13.1 nmol·h/g
Stability [26]: 100%
Tmax [27]: 4.98 min
bioavailability [28]: 11%
AUC(0-t) [29]: 0.9 µM·h
Vd [30]: 1.3 L/kg

COC(=O)Nc1nc2cc(C(=O)c3ccccc3)ccc2n1COC(=O)CC[C@H](N)C(=O)O
solubility [31]: Soluble
remaining at 1 h, 10 µM [32]: 0%

COC(=O)Nc1nc2cc(C(=O)c3ccccc3)ccc2n1COC(=O)OC[C@H]1OC(O)[C@H](O)[C@@H](O)[C@@H]1O (some centres not stated)
Stability [6]: 27%
solubility [31]: Soluble
Stability [24]: 4%
Stability [26]: 18%
Stability [33]: Stable

COC(=O)Nc1nc2cc(C(=O)c3ccccc3)ccc2n1COP(=O)(O)O
Drug metabolism [34]: 8.53 nmol/mL
Stability [6]: 100%
solubility [31]: Soluble
Stability [24]: 35%
Stability [26]: 62%
Stability [33]: Stable

COC(=O)Nc1nc2cc(C(=O)c3ccccc3)ccc2n1COC(=O)OC(C)C
solubility [31]: Soluble
Stability [33]: Stable

COC(=O)Nc1nc2cc(C(=O)c3ccccc3)ccc2n1COC(=O)CCC(=O)O
Stability [6]: 24%
solubility [31]: Soluble
Stability [24]: 30%
Stability [26]: 78%
Stability [33]: Stable

COC(=O)Nc1nc2cc(C(=O)c3ccccc3)ccc2n1COC(=O)CNC(=O)[C@H](CC(C)C)NC(C)=O
Drug metabolism [34]: 8.72 nmol/mL
Stability [6]: 29%
solubility [31]: Soluble
Stability [24]: 18%
Stability [26]: 0%
Stability [33]: Stable

COC(=O)Nc1nc2cc(C(=O)c3ccccc3)ccc2n1COP(=O)(O)OCOC(=O)OC(C)C
Drug metabolism [34]: 10.35 nmol/mL
Stability [6]: 14%
Cmax [35]: 12.2 µM
Stability [24]: 1%
Stability [26]: 73%
Stability [33]: Stable

— ChEMBL document CHEMBL4177759 (J Med Chem, 2018)
